In brackets after ≈: the same amount, converted by molar mass. Activity calls are given as the source filed them. The rule behind the calls is not given here.
Experiments:
[1] = tested on: Trichoderma viride; assay: Antimicrobial activity against Trichoderma viride NCIM 1195 at 500 ug/disk after 72 hrs by disk diffusion method; format: functional; conditions: NCIM 1195, 72 h, read-out: DIZ
In short: (§1)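 Fungal disc diffusion. 100 µl of suspension at 10⁶ CFU/ml was spread on Sabouraud's dextrose agar. Discs carrying test compound in DMSO were applied, with a DMSO-only disc as negative control. Plates were incubated at 27 °C for 72 h, and the zone of inhibition diameter was measured.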

[2] = tested on: Klebsiella aerogenes; assay: Antimicrobial activity against Klebsiella aerogenes NCIM 2239 at 1000 ug/disk after 24 hrs by disk diffusion method; format: functional
In short: (§2)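 Disc diffusion on Mueller–Hinton agar. 100 µl of bacterial suspension at 10⁸ CFU/ml is spread on the plate. Discs carry test compounds at two loadings, dissolved in DMSO; DMSO alone serves as negative control. Ofloxacin disc is the positive reference. Plates are incubated at 37 °C for 24 h, and the inhibition zone diameter is measured.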

[3] = tested on: Rhodotorula mucilaginosa; assay: Antimicrobial activity against Rhodotorula rubra NCIM 3174 after 72 hrs by serial dilution method; format: functional; conditions: NCIM 3174, 72 h
In short: (§3)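 MIC by broth dilution in Sabouraud's dextrose broth, run only on fungi found sensitive in the disc assay. Twofold serial dilutions were made in 1 ml broth per tube, covering 3.9 to 1000. Inoculated tubes were incubated at 27 °C for 72 h.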

[4] = tested on: Bacillus cereus; assay: Antimicrobial activity against Bacillus cereus NCIM 2155 at 1000 ug/disk after 24 hrs by disk diffusion method; format: functional; conditions: NCIM 2155, 24 h, read-out: DIZ; in short: as §2
[5] = tested on: Proteus vulgaris; assay: Antimicrobial activity against Proteus vulgaris NCIM 2027 at 500 ug/disk after 24 hrs by disk diffusion method; format: functional; in short: as §2
[6] = tested on: Bacillus subtilis; assay: Antimicrobial activity against Bacillus subtilis NCIM 2063 at 500 ug/disk after 24 hrs by disk diffusion method; format: functional; conditions: NCIM 2063, 24 h, read-out: DIZ; in short: as §2
[7] = tested on: Lipomyces lipofer; assay: Antimicrobial activity against Lipomyces lipofer NCIM 3252 at 500 ug/disk after 72 hrs by disk diffusion method; format: functional
In short: (§4)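 Disc diffusion on Sabouraud's dextrose agar. 100 µl of fungal suspension at 10⁶ CFU/ml is spread on the plate. Discs carry test compounds at two loadings in DMSO; DMSO alone is the negative control. Clotrimazole disc is the positive reference. Plates are incubated at 27 °C for 72 h, and the zone of inhibition diameter is measured.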

[8] = tested on: Aspergillus flavus; assay: Antimicrobial activity against Aspergillus flavus NCIM 902 at 500 ug/disk after 72 hrs by disk diffusion method; format: functional; conditions: NCIM 902, 72 h, read-out: DIZ; in short: as §4
[9] = tested on: Klebsiella aerogenes; assay: Antimicrobial activity against Klebsiella aerogenes NCIM 2239 at 500 ug/disk after 24 hrs by disk diffusion method; format: functional; in short: as §2
[10] = tested on: Bacillus cereus; assay: Antimicrobial activity against Bacillus cereus NCIM 2155 at 500 ug/disk after 24 hrs by disk diffusion method; format: functional; conditions: NCIM 2155, 24 h, read-out: DIZ; in short: as §2
[11] = tested on: Trichoderma viride; assay: Antimicrobial activity against Trichoderma viride NCIM 1195 after 72 hrs by serial dilution method; format: functional; conditions: NCIM 1195, 72 h; in short: as §3
[12] = tested on: Aspergillus fumigatus; assay: Antimicrobial activity against Aspergillus fumigatus NCIM 902 at 1000 ug/disk after 72 hrs by disk diffusion method; format: functional; conditions: NCIM 902, 72 h, read-out: DIZ; in short: as §4
[13] = tested on: Aspergillus parasiticus; assay: Antimicrobial activity against Aspergillus parasiticus NCIM 904 at 1000 ug/disk after 72 hrs by disk diffusion method; format: functional; conditions: NCIM 904, 72 h, read-out: DIZ; in short: as §4
[14] = tested on: Penicillium chrysogenum; assay: Antimicrobial activity against Penicillium chrysogenum NCIM 707 at 500 ug/disk after 72 hrs by disk diffusion method; format: functional; in short: as §4
[15] = tested on: Proteus vulgaris; assay: Antimicrobial activity against Proteus vulgaris NCIM 2027 at 1000 ug/disk after 24 hrs by disk diffusion method; format: functional; in short: as §2
[16] = tested on: Lipomyces lipofer; assay: Antimicrobial activity against Lipomyces lipofer NCIM 3252 at 1000 ug/disk after 72 hrs by disk diffusion method; format: functional; in short: as §4
[17] = tested on: Pseudomonas aeruginosa; assay: Antimicrobial activity against Pseudomonas aeruginosa NCIM 2200 at 1000 ug/disk after 24 hrs by disk diffusion method; format: functional; in short: as §2
[18] = tested on: Salmonella typhimurium; assay: Antimicrobial activity against Salmonella Typhimurium NCIM 2501 at 1000 ug/disk after 24 hrs by disk diffusion method; format: functional, Salmonella enterica subsp. enterica serovar Typhimurium; conditions: Salmonella enterica, NCIM 2501, 24 h; read-out: DIZ
In short: (§5)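 Disc diffusion. 100 µl of bacterial suspension at 10⁸ CFU/ml was spread on Mueller–Hinton agar. Discs loaded with test compound dissolved in DMSO were placed on the lawn, with a DMSO-only disc as negative control. Plates were incubated at 37 °C for 24 h, and the inhibition zone diameter was measured.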

[19] = tested on: Rhodococcus corynebacterioides; assay: Antimicrobial activity against Corynebacterium rubrum NCIM 2252 at 500 ug/disk after 24 hrs by disk diffusion method; format: functional; conditions: Rhodococcoides corynebacterioides; in short: as §2
[20] = tested on: Rhodotorula mucilaginosa; assay: Antimicrobial activity against Rhodotorula rubra NCIM 3174 at 500 ug/disk after 72 hrs by disk diffusion method; format: functional; conditions: NCIM 3174, 72 h, read-out: DIZ; in short: as §1
[21] = tested on: Escherichia coli; assay: Antimicrobial activity against Escherichia coli NCIM 2065 after 24 hrs by serial dilution method; format: functional; conditions: NCIM 2065, 24 h
In short: (§6)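 Broth dilution MIC in nutrient broth, run only for organisms found sensitive in disc diffusion. Compounds are two-fold serially diluted in 1 ml sterile broth per tube, spanning 3.9 to 1000. Inoculated tubes are incubated at 37 °C for 24 h.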

[22] = tested on: Salmonella typhimurium; assay: Antimicrobial activity against Salmonella Typhimurium NCIM 2501 at 500 ug/disk after 24 hrs by disk diffusion method; format: functional, Salmonella enterica subsp. enterica serovar Typhimurium; conditions: Salmonella enterica, NCIM 2501, 24 h; read-out: DIZ; in short: as §5
[23] = tested on: Rhodotorula mucilaginosa; assay: Antimicrobial activity against Rhodotorula rubra NCIM 3174 at 1000 ug/disk after 72 hrs by disk diffusion method; format: functional; conditions: NCIM 3174, 72 h, read-out: DIZ; in short: as §1
[24] = tested on: Aliivibrio fischeri; assay: Antimicrobial activity against Vibrio fischeri NCIM 2154 at 500 ug/disk after 24 hrs by disk diffusion method; format: functional; in short: as §5
[25] = tested on: Rhodococcus corynebacterioides; assay: Antimicrobial activity against Corynebacterium rubrum NCIM 2252 at 1000 ug/disk after 24 hrs by disk diffusion method; format: functional; conditions: Rhodococcoides corynebacterioides; in short: as §2
[26] = tested on: Staphylococcus; assay: Antimicrobial activity against Staphylococcus albus NCIM 2178 at 500 ug/disk after 24 hrs by disk diffusion method; format: functional; in short: as §5
[27] = tested on: Escherichia coli; assay: Antimicrobial activity against Escherichia coli NCIM 2065 at 1000 ug/disk after 24 hrs by disk diffusion method; format: functional; conditions: NCIM 2065, 24 h, read-out: DIZ; in short: as §2
[28] = tested on: Aliivibrio fischeri; assay: Antimicrobial activity against Vibrio fischeri NCIM 2154 after 24 hrs by serial dilution method; format: functional; conditions: NCIM 2154, 24 h
[29] = tested on: Bacillus subtilis; assay: Antimicrobial activity against Bacillus subtilis NCIM 2063 after 24 hrs by serial dilution method; format: functional; conditions: NCIM 2063, 24 h; in short: as §6
[30] = tested on: Aspergillus parasiticus; assay: Antimicrobial activity against Aspergillus parasiticus NCIM 904 at 500 ug/disk after 72 hrs by disk diffusion method; format: functional; conditions: NCIM 904, 72 h, read-out: DIZ; in short: as §4
[31] = tested on: Aliivibrio fischeri; assay: Antimicrobial activity against Vibrio fischeri NCIM 2154 at 1000 ug/disk after 24 hrs by disk diffusion method; format: functional; conditions: NCIM 2154, 24 h, read-out: DIZ; in short: as §5
[32] = tested on: Escherichia coli; assay: Antimicrobial activity against Escherichia coli NCIM 2065 at 500 ug/disk after 24 hrs by disk diffusion method; format: functional; conditions: NCIM 2065, 24 h, read-out: DIZ; in short: as §2
[33] = tested on: Aspergillus flavus; assay: Antimicrobial activity against Aspergillus flavus NCIM 902 at 1000 ug/disk after 72 hrs by disk diffusion method; format: functional; conditions: NCIM 902, 72 h, read-out: DIZ; in short: as §4
[34] = tested on: Staphylococcus; assay: Antimicrobial activity against Staphylococcus albus NCIM 2178 at 1000 ug/disk after 24 hrs by disk diffusion method; format: functional; in short: as §5

Structure (SMILES): CC1(C)CC(=O)C2=C(C1)Nc1c(ccc3ccccc13)C2c1ccccc1 (centres undefined)
- zone of inhibition at 500 µg/disc [1]: 9 mm
- diameter of the inhibition zone (DIZ) [2]: inactive
- MIC [3]: 31.2 µg/mL (≈ 88.3 µM)
- zone of inhibition at 1000 µg/disc [4]: 12 mm
- diameter of the inhibition zone (DIZ) [5]: inactive
- zone of inhibition at 500 µg/disc [6]: 8 mm
- diameter of the inhibition zone (DIZ) [7]: inactive
- zone of inhibition at 500 µg/disc [8]: 9 mm
- diameter of the inhibition zone (DIZ) [9]: inactive
- zone of inhibition at 500 µg/disc [10]: 9 mm
- MIC [11]: 31.2 µg/mL (≈ 88.3 µM)
- zone of inhibition at 1000 µg/disc [12]: 10 mm
- zone of inhibition at 1000 µg/disc [13]: 10 mm
- diameter of the inhibition zone (DIZ) [14]: inactive
- diameter of the inhibition zone (DIZ) [15]: inactive
- diameter of the inhibition zone (DIZ) [16]: inactive
- diameter of the inhibition zone (DIZ) [17]: inactive
- zone of inhibition at 1000 µg/disc [18]: 10 mm
- diameter of the inhibition zone (DIZ) [19]: inactive
- zone of inhibition at 500 µg/disc [20]: 10 mm
- MIC [21]: 62.5 µg/mL (≈ 177 µM)
- zone of inhibition at 500 µg/disc [22]: 9 mm
- zone of inhibition at 1000 µg/disc [23]: 12 mm
- diameter of the inhibition zone (DIZ) [24]: inactive
- diameter of the inhibition zone (DIZ) [25]: inactive
- diameter of the inhibition zone (DIZ) [26]: inactive
- zone of inhibition at 1000 µg/disc [27]: 10 mm
- MIC [28]: 125 µg/mL (≈ 354 µM)
- MIC [29]: 31.2 µg/mL (≈ 88.3 µM)
- zone of inhibition at 500 µg/disc [30]: 7 mm
- zone of inhibition at 1000 µg/disc [31]: 8 mm
- zone of inhibition at 500 µg/disc [32]: 7 mm
- zone of inhibition at 1000 µg/disc [33]: 10 mm
- diameter of the inhibition zone (DIZ) [34]: inactive

From ChEMBL document CHEMBL1138564, “Microwave-induced synthesis and anti-microbial activities of 7,10,11,12-tetrahydrobenzo[c]acridin-8(9H)-one derivatives” (2009)
